One block for each compound: values may come before it.
Key:
Rattus norvegicus = test: In vivo inhibition of by Matrix metalloprotease enzyme Sponge-wrapped cartilage assay at 5 mg/kg. po. bid; assay type: functional
Oryctolagus cuniculus = test: Effect of compound on cartilage in surgically induced osteoarthritis (OA) model in rabbit at 25 mg/kg; assay type: functional
Summary of the method: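 Rabbits had anterior cruciate ligament transection plus meniscectomy in one knee, with sham surgery on the contralateral knee. From day 10 after surgery, groups of 12 were dosed once daily by oral gavage with vehicle, test compound or the RS-130830 reference for 4 weeks. Knee joints were then collected and scored for gross pathological changes by blinded investigators.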

[1] = molecular target: T1, Disintegrin and metalloproteinase domain-containing protein 17 (Homo sapiens, UniProt P78536); test: In vitro inhibitory activity against tumor necrosis factor alpha converting enzyme (TACE).
Interstitial collagenase = molecular target: T2, Interstitial collagenase (Homo sapiens, UniProt P03956); test: In vitro inhibitory activity against matrix metalloprotease-1
T2 sequence (P03956 whole entry): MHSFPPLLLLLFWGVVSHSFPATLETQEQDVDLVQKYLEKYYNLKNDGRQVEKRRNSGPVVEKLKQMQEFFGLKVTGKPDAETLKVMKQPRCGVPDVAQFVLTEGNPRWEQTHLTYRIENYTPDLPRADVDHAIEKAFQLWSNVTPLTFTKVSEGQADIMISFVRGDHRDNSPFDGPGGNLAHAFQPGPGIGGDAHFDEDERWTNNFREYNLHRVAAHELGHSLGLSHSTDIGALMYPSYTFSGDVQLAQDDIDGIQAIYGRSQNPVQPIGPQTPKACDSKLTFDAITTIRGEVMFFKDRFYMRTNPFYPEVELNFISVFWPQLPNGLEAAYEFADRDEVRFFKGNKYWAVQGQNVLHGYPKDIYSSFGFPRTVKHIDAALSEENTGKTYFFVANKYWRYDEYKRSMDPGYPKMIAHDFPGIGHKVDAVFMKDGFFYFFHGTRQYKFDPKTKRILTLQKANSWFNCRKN

Collagenase 3 = Collagenase 3 (Homo sapiens, UniProt P45452)
[2] = In vivo inhibitory activity against Matrix metalloprotease enzyme by dialysis implant assay, value is relative to activity of CGS-27023 (51+/-3) at 25 mg/kg. po; assay type: functional
[3] = In vivo inhibition of Matrix metalloprotease enzyme by Sponge-wrapped cartilage assay, value are relative to activity of CGS-27023 (33+/-2) at 25 mg/kg. po. bid; assay type: functional
[4] = In vivo inhibitory activity against Matrix metalloprotease enzyme by dialysis implant assay, value is relative to activity of CGS-27023 (62+/-5) at 25 mg/kg. po; assay type: functional
[5] = In vivo inhibitory activity against Matrix metalloprotease enzyme by dialysis implant assay, value is relative to activity of CGS-27023 (68+/5-) at 25 mg/kg. po; assay type: functional
[6] = molecular target: Matrix metalloproteinase-9 (Homo sapiens, UniProt P14780); test: In vitro inhibitory activity against matrix metalloprotease-9.
[7] = molecular target: T1, Disintegrin and metalloproteinase domain-containing protein 17; test: Inhibition of Tumor necrosis factor alpha converting enzyme (TACE) at 10 uM
Summary of the method: (§1)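 Dose–response curves were not generated when inhibition was below 60% at 10 μM.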

[8] = In vivo inhibitory activity against Matrix metalloprotease enzyme by dialysis implant assay, value is relative to activity of CGS-27023 (60+/-3) at 25 mg/kg. po; assay type: functional
[9] = molecular target: T3, Interstitial collagenase (Homo sapiens) (UniProt P03956); test: Inhibition of Matrix metalloprotease-1 at 10 uM; summary of the method: as §1
T3 sequence (whole entry): T2 sequence (P03956 whole entry)

[10] = In vivo inhibitory activity against Matrix metalloprotease enzyme by dialysis implant assay, value are relative to activity of CGS-27023 (73+/-4) at 25 mg/kg. po; assay type: functional
[11] = In vivo inhibitory activity against Matrix metalloprotease enzyme by dialysis implant assay, value are relative to activity of CGS-27023 (67+/-3) at 25 mg/kg. po; assay type: functional
[12] = In vivo inhibitory activity against Matrix metalloprotease enzyme by dialysis implant assay, value is relative to activity of CGS-27023 (74+/-2) at 25 mg/kg. po; assay type: functional
[13] = In vivo inhibition of Matrix metalloprotease enzyme by Sponge-wrapped cartilage assay, value is relative to activity of RS-130830 (23+/-3) at 10 mg/kg. po. bid; assay type: functional
[14] = In vivo inhibitory activity against Matrix metalloprotease enzyme by dialysis implant assay, value is relative to activity of CGS-27023 (61+/-3) at 25 mg/kg. po; assay type: functional
[15] = In vivo inhibitory activity against Matrix metalloprotease enzyme by dialysis implant assay, value are relative to activity of CGS-27023 (64+/-3) at 25 mg/kg. po; assay type: functional
[16] = In vivo inhibitory activity against Matrix metalloprotease enzyme by dialysis implant assay, value is relative to activity of CGS-27023 (75+/-2) at 25 mg/kg. po; assay type: functional
[17] = In vivo inhibition of Matrix metalloprotease enzyme by Sponge-wrapped cartilage assay, compared to activity of RS-130830 (inactive) at 5 mg/kg. po. qd; assay type: functional
[18] = In vivo inhibition of Matrix metalloprotease enzyme by Sponge-wrapped cartilage assay, compared to activity of RS-130830 (20+/-2) at 5 mg/kg. po. bid; assay type: functional
[19] = In vivo inhibition of Matrix metalloprotease enzyme by Sponge-wrapped cartilage assay, value is relative to activity of RS-130830 (40+/-3) at 10 mg/kg. po. bid; assay type: functional
[20] = In vivo inhibitory activity against Matrix metalloprotease enzyme by dialysis implant assay, value is relative to activity of CGS-27023 (54+/-2) at 25 mg/kg. po; assay type: functional
[21] = In vivo inhibitory activity against Matrix metalloprotease enzyme by dialysis implant assay, value is relative to activity of CGS-27023 (60+/-2) at 25 mg/kg. po; assay type: functional
[22] = In vivo inhibition of Matrix metalloprotease enzyme by Sponge-wrapped cartilage assay, value is relative to activity of CGS-27023 (39+/-3) at 25 mg/kg. po. bid; assay type: functional
[23] = In vivo inhibitory activity against Matrix metalloprotease enzyme by dialysis implant assay, value is relative to activity of CGS-27023 (42+/-2) at 25 mg/kg. po; assay type: functional
[24] = In vivo inhibitory activity against Matrix metalloprotease enzyme by dialysis implant assay, value is relative to activity of CGS-27023 (64+/-2) at 25 mg/kg. po; assay type: functional
[25] = In vivo inhibition of Matrix metalloprotease enzyme by Sponge-wrapped cartilage assay, value is relative to activity of RS-130830 (27+/-3) at 10 mg/kg. po. bid; assay type: functional
[26] = In vivo inhibitory activity against Matrix metalloprotease enzyme by dialysis implant assay, value is relative to activity of CGS-27023 (76+/-3) at 25 mg/kg. po; assay type: functional
[27] = In vivo inhibition of Matrix metalloprotease enzyme by Sponge-wrapped cartilage assay, value are relative to activity of RS-130830 (27+/-3) at 10 mg/kg. po. bid; assay type: functional

T1 sequence (P78536 whole entry, the tested form may be a part): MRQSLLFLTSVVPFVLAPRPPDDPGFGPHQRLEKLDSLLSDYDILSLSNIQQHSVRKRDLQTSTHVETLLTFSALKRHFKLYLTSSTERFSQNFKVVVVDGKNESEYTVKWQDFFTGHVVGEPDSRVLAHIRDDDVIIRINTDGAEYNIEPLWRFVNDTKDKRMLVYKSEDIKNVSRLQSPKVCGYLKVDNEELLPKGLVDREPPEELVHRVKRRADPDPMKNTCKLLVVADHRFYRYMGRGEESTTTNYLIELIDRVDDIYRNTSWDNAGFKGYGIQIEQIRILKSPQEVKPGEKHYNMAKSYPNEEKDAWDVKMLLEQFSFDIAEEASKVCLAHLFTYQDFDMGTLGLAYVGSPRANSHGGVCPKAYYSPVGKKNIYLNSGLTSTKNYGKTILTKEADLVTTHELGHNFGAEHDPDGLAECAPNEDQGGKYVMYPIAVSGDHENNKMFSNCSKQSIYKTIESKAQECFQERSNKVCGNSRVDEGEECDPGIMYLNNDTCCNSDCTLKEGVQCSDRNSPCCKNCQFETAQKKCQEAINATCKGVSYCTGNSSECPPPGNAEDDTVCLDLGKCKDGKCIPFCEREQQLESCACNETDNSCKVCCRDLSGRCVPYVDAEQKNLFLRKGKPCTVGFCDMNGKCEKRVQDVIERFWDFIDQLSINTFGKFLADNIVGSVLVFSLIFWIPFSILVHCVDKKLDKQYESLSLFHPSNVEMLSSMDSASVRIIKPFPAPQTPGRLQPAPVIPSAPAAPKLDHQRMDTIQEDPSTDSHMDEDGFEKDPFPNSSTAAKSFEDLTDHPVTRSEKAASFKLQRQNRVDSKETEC
Chain of Matrix metalloproteinase-9 (P14780 whole entry, the tested form may be a part): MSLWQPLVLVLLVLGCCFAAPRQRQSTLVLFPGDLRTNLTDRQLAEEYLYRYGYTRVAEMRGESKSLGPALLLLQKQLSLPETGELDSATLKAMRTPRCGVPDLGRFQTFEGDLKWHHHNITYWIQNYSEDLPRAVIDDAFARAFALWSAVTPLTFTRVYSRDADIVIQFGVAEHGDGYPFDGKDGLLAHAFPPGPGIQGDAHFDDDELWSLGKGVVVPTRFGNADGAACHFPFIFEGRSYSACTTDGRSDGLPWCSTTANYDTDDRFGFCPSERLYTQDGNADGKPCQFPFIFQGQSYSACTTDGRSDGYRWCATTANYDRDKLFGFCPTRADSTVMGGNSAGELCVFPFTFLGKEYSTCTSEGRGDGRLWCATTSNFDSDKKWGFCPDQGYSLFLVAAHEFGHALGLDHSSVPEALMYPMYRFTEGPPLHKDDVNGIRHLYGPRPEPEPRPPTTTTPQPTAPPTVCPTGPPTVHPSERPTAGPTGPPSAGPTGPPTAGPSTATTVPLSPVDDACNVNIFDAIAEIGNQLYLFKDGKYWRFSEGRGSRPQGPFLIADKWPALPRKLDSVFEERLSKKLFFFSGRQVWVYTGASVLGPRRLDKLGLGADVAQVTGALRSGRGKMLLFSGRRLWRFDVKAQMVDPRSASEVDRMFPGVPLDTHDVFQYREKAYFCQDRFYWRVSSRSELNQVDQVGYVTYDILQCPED

SMILES: O=C(NO)C1(CS(=O)(=O)c2ccc(Oc3ccc(Cl)cc3)cc2)CCOCC1 [CTS-1027]
- inhibition in vivo at 5 mg/kg (Rattus norvegicus): 20%
- gross pathology score at 25 mg/kg (Oryctolagus cuniculus): 7.9 score
- IC50 [1]: 176 nM
- IC50 (Interstitial collagenase): 233 nM

SMILES: Cc1ccc(CN2CCC(C(=O)NO)(S(=O)(=O)c3ccc(OCc4ccc(Cl)cc4)cc3)CC2)cc1
- IC50 (Collagenase 3): 6 nM

SMILES: COc1ccc(S(=O)(=O)C2(C(=O)NO)CCN(Cc3ccc4ccccc4c3)CC2)cc1
- inhibition in vivo at 25 mg/kg [2]: 62%
- inhibition in vivo at 25 mg/kg [3]: 14%

SMILES: COc1ccc(S(=O)(=O)C2(C(=O)NO)CCN(Cc3ccc(-c4ccccc4)cc3)CC2)cc1
- inhibition in vivo at 25 mg/kg [5]: 29%
- IC50 [1]: 610 nM
- IC50 (Collagenase 3): 3 nM
- IC50 (Interstitial collagenase): 1330 nM
- IC50 [6]: 13 nM

SMILES: COc1ccc(S(=O)(=O)C2(C(=O)NO)CCN(CCCOc3ccccc3)CC2)cc1
- inhibition [7]: 50%
- inhibition in vivo at 25 mg/kg [8]: 28%
- IC50 (Collagenase 3): 4 nM

SMILES: COc1ccc(S(=O)(=O)C2(C(=O)NO)CCN(C(C)(C)C)CC2)cc1
- inhibition [9]: 59%
- inhibition [7]: 9%

SMILES: CCCCOc1ccc(S(=O)(=O)C2(C(=O)NO)CCN(Cc3cccc(OC)c3)CC2)cc1
- inhibition in vivo at 25 mg/kg [11]: 82%
- IC50 [6]: 3 nM

SMILES: COc1ccc(S(=O)(=O)C2(C(=O)NO)CCN(CC=C(C)C)CC2)cc1
- inhibition [7]: 49%
- inhibition in vivo at 25 mg/kg [5]: 57%

SMILES: COc1ccc(S(=O)(=O)C2(C(=O)NO)CCN(C3CCCCCCC3)CC2)cc1
- inhibition [7]: 22%
- inhibition in vivo at 25 mg/kg [12]: 71%

SMILES: CCCCOc1ccc(S(=O)(=O)C2(C(=O)NO)CCN(Cc3ccc(Cl)c(Cl)c3)CC2)cc1
- inhibition [7]: 57%
- inhibition in vivo at 25 mg/kg [15]: 14%
- IC50 (Collagenase 3): 5 nM
- IC50 [6]: 20 nM

SMILES: CCCCOc1ccc(S(=O)(=O)C2(C(=O)NO)CCN(Cc3ccc(OCCN4CCCCC4)cc3)CC2)cc1
- inhibition in vivo at 25 mg/kg [16]: 98%
- inhibition in vivo at 5 mg/kg [17]: 33%
- inhibition in vivo at 5 mg/kg [18]: 56%
- inhibition in vivo at 10 mg/kg [19]: 67%

SMILES: CCCCOc1ccc(S(=O)(=O)C2(C(=O)NO)CCN(CCOc3ccccc3)CC2)cc1
- inhibition in vivo at 25 mg/kg [20]: 29%
- IC50 [6]: 5 nM

SMILES: COc1ccc(S(=O)(=O)C2(C(=O)NO)CCN(Cc3ccc(OCCN4CCCCC4)cc3)CC2)cc1
- inhibition in vivo at 25 mg/kg [22]: 56%
- inhibition in vivo at 25 mg/kg [23]: 53%
- IC50 (Collagenase 3): 3 nM
- IC50 [6]: 3 nM

SMILES: O=C(NO)C1(S(=O)(=O)c2ccc(Oc3ccc(Cl)cc3)cc2)CCNCC1
- IC50 [1]: 848 nM
- IC50 (Collagenase 3): 2 nM
- IC50 (Interstitial collagenase): 1260 nM
- IC50 [6]: 2 nM

SMILES: CCCCOc1ccc(S(=O)(=O)C2(C(=O)NO)CCOCC2)cc1
- IC50 [1]: 177 nM
- IC50 (Collagenase 3): 1.4 nM
- IC50 (Interstitial collagenase): 1380 nM
- IC50 [6]: 9.2 nM

SMILES: CCCCOc1ccc(S(=O)(=O)C2(C(=O)NO)CCN(CC)CC2)cc1
- inhibition [7]: 51%
- inhibition in vivo at 25 mg/kg [24]: 64%
- inhibition in vivo at 10 mg/kg [25]: 34%
- IC50 (Collagenase 3): 2 nM

SMILES: CC(C)CCOc1ccc(S(=O)(=O)C2(C(=O)NO)CCN(Cc3ccccc3)CC2)cc1
- inhibition in vivo at 25 mg/kg [15]: 80%
- inhibition in vivo at 10 mg/kg [27]: 34%
- IC50 (Collagenase 3): 2 nM
- IC50 [6]: 4 nM

SMILES: CCCCN1CCC(C(=O)NO)(S(=O)(=O)c2ccc(OC)cc2)CC1
- inhibition [9]: 56%
- inhibition [7]: 15%
- inhibition in vivo at 25 mg/kg [26]: 56%

SMILES: COc1ccc(S(=O)(=O)C2(C(=O)NO)CCN(CCOc3ccccc3)CC2)cc1
- inhibition in vivo at 25 mg/kg [20]: 6%
- IC50 (Collagenase 3): 3 nM
- IC50 [6]: 26 nM

The next lines start with results.

- IC50 (Collagenase 3): 9 nM
SMILES: COc1ccc(S(=O)(=O)C2(C(=O)NO)CCN(CCc3ccccc3)CC2)cc1
- inhibition in vivo at 25 mg/kg [4]: 68%

- IC50 (Collagenase 3): 2 nM
- IC50 [6]: 6 nM
SMILES: COc1ccc(S(=O)(=O)C2(C(=O)NO)CCN(Cc3ccc(Cl)c(Cl)c3)CC2)cc1
- inhibition in vivo at 25 mg/kg [2]: 47%

- IC50 (Interstitial collagenase): 490 nM
SMILES: COc1ccc(CN2CCC(C(=O)NO)(S(=O)(=O)c3ccc(Oc4ccc(Cl)cc4)cc3)CC2)cc1
- inhibition in vivo at 25 mg/kg [10]: 93%
- IC50 [1]: 492 nM

- IC50 (Collagenase 3): 1 nM
- IC50 [6]: 1 nM
SMILES: CCN1CCC(C(=O)NO)(S(=O)(=O)c2ccc(Oc3ccc(Cl)cc3)cc2)CC1
- inhibition in vivo at 10 mg/kg [13]: 75%
- inhibition in vivo at 25 mg/kg [14]: 90%

- IC50 [6]: 6 nM
SMILES: COc1ccc(S(=O)(=O)C2(C(=O)NO)CCN(Cc3ccc(-c4ccccn4)cc3)CC2)cc1
- inhibition in vivo at 25 mg/kg [15]: 78%

- IC50 [6]: 9 nM
SMILES: COc1ccc(S(=O)(=O)C2(C(=O)NO)CCN(Cc3cccc(OC)c3)CC2)cc1
- inhibition in vivo at 25 mg/kg [21]: 70%

- IC50 (Collagenase 3): 2 nM
- IC50 [6]: 16 nM
SMILES: COc1ccc(S(=O)(=O)C2(C(=O)NO)CCN(Cc3ccc(F)cc3)CC2)cc1
- inhibition in vivo at 25 mg/kg [26]: 83%

- IC50 (Collagenase 3): 2 nM
SMILES: COc1ccc(CCN2CCC(C(=O)NO)(S(=O)(=O)c3ccc(OC)cc3)CC2)cc1
- inhibition in vivo at 25 mg/kg [4]: 48%
- inhibition [7]: 53%

- IC50 [6]: 10 nM
SMILES: COc1ccc(S(=O)(=O)C2(C(=O)NO)CCN(Cc3ccccc3)CC2)cc1

- IC50 (Collagenase 3): 2 nM
- IC50 [6]: 10 nM
SMILES: COc1ccc(S(=O)(=O)C2(C(=O)NO)CCN(Cc3ccc(Br)cc3)CC2)cc1
- inhibition in vivo at 25 mg/kg [2]: 51%
- inhibition [7]: 71%

Source: ChEMBL document CHEMBL1145787, “Synthesis and structure-activity relationship of N-substituted 4-arylsulfonylpiperidine-4-hydroxamic acids as novel, orally active matrix metalloproteinase inhibitors for the treatment of osteoarthritis” (J Med Chem, 2003)
